Measured values from different studies.
ADH1 W83R: ADH1 (Saccharomyces cerevisiae, UniProt P00330, W83R)
lecA: PA-I galactophilic lectin (lecA, Pseudomonas aeruginosa, UniProt Q05097)
Chymotrypsinogen A: Chymotrypsinogen A (Bos taurus, UniProt P00766)

SMILES | target | assay | conditions | Ki
NC(=O)C1=CN([C@@H]2O[C@H](COP(=O)(O)OP(=O)(O)OC[C@H]3O[C@@H](n4cnc5c(N)ncnc54)[C@H](O)[C@@H]3O)[C@@H](O)[C@H]2O)C=CC1 | ADH1 W83R | enzyme activity, inhibitor | – | 24 µM
[N-]=[N+]=NCCCC(=O)Nc1ccc(S[C@@H]2O[C@H](CO)[C@H](O)[C@H](O)[C@H]2O)cc1 | lecA | ligand displacement, FP | – | 4.01 µM
CCCC[C@H](NC(=O)[C@H](CCC(N)=O)NC(=O)[C@H](CO)NC(=O)C[C@@H](Cc1ccc2ccccc2c1)NC(=O)CCCCCN)C(=O)N[C@@H](Cc1ccccc1)B(O)O | Chymotrypsinogen A | enzyme activity, inhibitor, fluorescence | – | 0.00721 µM
O=C(Cn1cc(CCN2CCN(c3cc4c(cc3F)c(=O)c(C(=O)O)cn4C3CC3)CC2)nn1)Nc1ccc(S[C@@H]2O[C@H](CO)[C@H](O)[C@H](O)[C@H]2O)cc1 | lecA | ligand displacement, FP | – | 1.48 µM
CCCC[C@H](NC(=O)[C@H](CCC(N)=O)NC(=O)[C@H](CO)NC(=O)CCCCCN)C(=O)N[C@@H](Cc1ccccc1)B(O)O | Chymotrypsinogen A | enzyme activity, inhibitor, fluorescence | – | 0.00377 µM
O=C(CCCCn1cc(CN2CCN(c3cc4c(cc3F)c(=O)c(C(=O)O)cn4C3CC3)CC2)nn1)Nc1ccc(S[C@@H]2O[C@H](CO)[C@H](O)[C@H](O)[C@H]2O)cc1 | lecA | ligand displacement, FP | – | 3.27 µM
CCCC[C@H](NC(=O)[C@H](CCC(N)=O)NC(=O)[C@H](CO)NC(=O)[C@H](C)NC(=O)CCCCCN)C(=O)N[C@@H](Cc1ccccc1)B(O)O | Chymotrypsinogen A | enzyme activity, inhibitor, fluorescence | – | 0.0362 µM
[N-]=[N+]=NCCCCC(=O)Nc1ccc(S[C@@H]2O[C@H](CO)[C@H](O)[C@H](O)[C@H]2O)cc1 | lecA | ligand displacement, FP | – | 3.67 µM
CCn1c(-c2nc3cc(C(=O)N4CCC[C@@H](N)C4)cc(OC)c3n2C)cc2cccnc21 | Protein-arginine deiminase type-3 (PADI3, Homo sapiens, UniProt Q9ULW8) | enzyme activity, inhibitor | – | 925 µM
OCC(F)(F)F | ADH1 W83R | enzyme activity, inhibitor | – | 980 µM
CCCC[C@H](NC(=O)[C@H](CCC(N)=O)NC(=O)[C@H](CO)NC(=O)[C@H](CO)NC(=O)CCCCCN)C(=O)N[C@@H](CC(C)C)B(O)O | Chymotrypsinogen A | enzyme activity, inhibitor, fluorescence | – | 0.138 µM
c1cc2c(cc1C1CCCCC1)c1c3n2CCNC3CCC1 (stereo not shown) | Amine oxidase [flavin-containing] A (Maoa, Rattus norvegicus, UniProt P21396) | enzyme activity, inhibitor | pH 7.5 | 3.6 µM
C/C(=C\C(=O)OCCCCCCCCC(=O)O)C[C@@H]1OC[C@H](C[C@@H]2O[C@H]2[C@@H](C)[C@H](C)O)[C@@H](O)[C@H]1O | Isoleucine--tRNA ligase (ileS, Escherichia coli K-12, UniProt P00956) | enzyme activity, inhibitor, absorbance | – | 0.0008 µM
